Screening data from PubChem.
A selection: hits, their analogues and other compounds. The true share with any hit is near 1.5%.
EBI2 antag: blocks human EBI2 receptor beta-arrestin signaling; EBI2 beta-arrestin recruitment, luminescence, 7a,25-OHC stimulated; inhibition, % at 5 µM; 360,000 tested, 0.81% active; in the data active = inhibition above about 38%;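 note: enzyme fragment complementation signal reports receptor beta-arrestin coupling in cells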
CXCR6 inh: inhibitors of human CXCR6 receptor; inhibition, % at 20 µM; 360,000 tested, 0.36% active; O00574; CHO-K1 PathHunter CXCR6 beta-arrestin, luminescence; AID 602244; in the data active = inhibition above about 34%, passing the limit was not always enough;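 note: antagonist mode with CXCL16 agonist at 10 nM final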
Target sequence (O00574 whole entry, looked up): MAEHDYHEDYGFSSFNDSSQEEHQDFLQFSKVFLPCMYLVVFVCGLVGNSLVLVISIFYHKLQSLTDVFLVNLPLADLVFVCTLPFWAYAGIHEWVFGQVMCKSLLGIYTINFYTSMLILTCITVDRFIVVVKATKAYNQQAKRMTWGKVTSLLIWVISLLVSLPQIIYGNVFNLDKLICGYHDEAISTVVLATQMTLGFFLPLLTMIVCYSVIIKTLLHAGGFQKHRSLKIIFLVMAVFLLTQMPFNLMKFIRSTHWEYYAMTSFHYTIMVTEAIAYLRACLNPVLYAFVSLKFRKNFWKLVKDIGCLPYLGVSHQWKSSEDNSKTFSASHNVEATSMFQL
CCR6 antag: CCR6 (human) receptor antagonism. CHO-K1 CCR6 PathHunter beta-arrestin, luminescence, CCL20-stimulated. 340,000 tested, 0.49% active. AID 493098. inhibition, % at 20 µM;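 active = compounds whose inhibition of the agonist-driven luminescence signal at 20 µM reaches about 50%, limit read from the data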;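 note: cells stimulated with CCL20 at 14 nM final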
APJ antag: APJ receptor antagonism | 330,000 tested, 0.32% active | AID 2521 | CHO-K1 APJ beta-arrestin complementation, luminescence | P35414 | inhibition, % at 20 µM;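 active = inhibition above about 40% at 20 µM, limit read from the data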;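 note: cells challenged with 10 nM apelin-13 agonist together with compound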
APJ ag: APJ receptor agonism; CHO-K1 APJ PathHunter beta-arrestin, luminescence; 0% DMSO wells, 100% apelin; activation, % at 20 µM; 330,000 tested, 0.11% active; AID 2520;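 active = activation more than six SD over the plate average, tested at 20 µM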
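Test system: CHO-K1 APJ beta-arrestin complementation cell line | Compound: Single test compound dose, 20 µM final, 1% DMSO | Incubation: Compound 90 min 25 °C, reagent 1 h | Measured by: beta-gal luminescence | Read-out basis: APJ–arrestin association signal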
CXCR6 antag conf: CXCR6 antagonism confirmation, single concentration; shares compounds with CXCR6 inh; CHO-K1 CXCR6 PathHunter beta-arrestin, luminescence; inhibition, % at 20 µM; 700 tested, 65% active; AID 602409;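 active = mean inhibition over four retests above 40%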;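 note: receptor stimulated with 10 nM CXCL16 agonist; beta-galactosidase fragment complementation upon beta-arrestin recruitment to receptor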
Hits are given with their value; 0 = inactive; - = not tested or not shown.

SMILES	EBI2 antag	CXCR6 inh	CCR6 antag	APJ antag	APJ ag	CXCR6 antag conf
Cc1nnc(Sc2cc(NCCO)c([N+](=O)[O-])c3nonc23)s1	0	71	68	-	-	76
NS(=O)(=O)c1ccc(CCNC(=S)Nc2ccc(F)cc2)cc1	0	0	0	0	0	-
N=C1SCC(=O)N1c1ncc(Cc2ccc(F)cc2)s1	0	50.8	-	0	0	67.8
COc1ccc([C@H]2CC(=O)C=C(c3ccc(O)cc3)C2)cc1OC	0	0	0	0	0	-
Clc1nc(-c2ccccn2)nc2scc(-c3ccccc3)c12	61.2	51.3	0	0	0	0
Cc1ccc(NC(=O)N2CCC(C(=O)c3ccc(F)cc3)CC2)cc1	0	0	0	0	0	-
O=C(COc1ccc(Cl)cc1)Nc1ccc2c(c1)nc1n2CCOC1	0	0	0	0	0	-
COc1cc(C(=O)NCC(=O)NC(C)c2ccc(-n3ccnc3)cc2)cc(OC)c1OC (stereo not drawn)	0	0	0	0	0	-
CCOC(=O)/C(=N/Nc1ccc(OC)cc1)N1CCCc2ccccc21	0	0	0	0	0	-
Clc1ccc(-c2nc3c4ccccc4ccn3c2Cc2ccccc2)cc1	0	44.0	-	-	-	0
COc1cc(S(=O)(=O)NC2CCCC2)c(OC)cc1Cl	0	46.2	0	0	0	0
CCCCn1nnnc1C(CC)N1CCN(C/C=C/c2ccccc2)CC1 (stereo not drawn)	0	0	-	-	-	-
COc1ccc(C(=O)/C=C/Sc2nc3ccccc3o2)cc1	0	45.5	61.8	0	0	44.6
Cc1ccc(C)c(S(=O)(=O)N2CCN(CC(=O)Nc3ccc4c(c3)OCCO4)CC2)c1	0	0	0	0	0	-
Cn1cnnc1SCCNS(=O)(=O)c1cccc([N+](=O)[O-])c1	0	0	0	0	0	-
Cc1ccc(NC(=O)c2ccc(Cl)c(N3C(=O)C=CC3=O)c2)cc1	0	94.4	-	0	0	0
O=C(c1ccco1)N1CCN(Cc2cn[nH]c2-c2ccc(F)cc2F)CC1	0	56.7	0	0	0	0
CCOC(=O)C1=NN(C(=O)c2ccccc2)C(O)(c2ccc(C)cc2)C1 (stereo not drawn)	0	0	0	0	0	-
COc1ccc(OC)c(C(C[N+](=O)[O-])c2c(C)cc3ccccn23)c1 (stereo not drawn)	0	0	0	0	0	-
O=C1C(=C(c2ccccc2)N2CCOCC2)Cc2ccccc21	0	70	-	-	-	78
c1ccc(-c2nc3ccccc3[nH]2)cc1	0	0	0	0	0	-
CCc1nc2ccc(C(=O)NCCN3CCOCC3)cn2c1N(CCC(C)C)CCN(C)C	0	0	-	-	-	-
CC1=CC(C)(C)N2C(=O)C(=Nc3ccc(O)cc3)c3cccc1c32	0	48	0	0	0	48
Cc1ccc(NC(=S)NNC(=O)Nc2ccccc2)cc1	0	53.2	-	43.5	0	0
CN(C)c1ccc(NC(=O)c2ccc(Cn3cc([N+](=O)[O-])cn3)cc2)cc1	0	0	0	0	0	-
SMILES	EBI2 antag	CXCR6 inh	CCR6 antag	APJ antag	APJ ag	CXCR6 antag conf
Cc1ccccc1CS(=O)(=O)c1ncc(Cl)c(C(=O)Nc2ccc(F)cc2)n1	53	58	-	0	0	58
CC1CC(C)CN(C(=O)COC(=O)c2cc(S(=O)(=O)N3CCOCC3)ccc2F)C1 (stereo not drawn)	0	0	0	0	0	-
CC(C)(C)c1ccc(OCC(=O)Nc2ccncc2)cc1	0	41.2	0	0	0	0
Cc1cc(C)c2nc(N3CCCC(C(=O)NCCCN4CCOCC4)C3)sc2c1 (stereo not drawn)	0	0	0	0	0	-
Cc1ccc2c(Cl)cc(Cl)c(O)c2n1	0	49.1	96.5	-	-	69.9
Cn1cnc([N+](=O)[O-])c1S(=O)(=O)c1cccc(Cl)c1	0	49	59	0	0	65
CCCC(=O)OCCNc1cc(SCc2ccco2)c2nonc2c1[N+](=O)[O-]	0	38.2	67.4	0	0	52.7
Cc1ccc(NC(=O)Cn2c(CCC(=O)O)ccc2-c2ccc(Cl)cc2)cc1	0	0	0	0	0	-
CCN(CC)C(=O)c1sc2[nH]c(=S)n(-c3ccccc3)c(=O)c2c1C	0	0	0	0	0	-
CC(C)(C)c1ccc(C(=O)N2CCC(C(=O)c3ccccc3)CC2)cc1	0	0	0	0	0	-
CCN(CC)CC(C)(C)C(=O)/C=C/c1ccc(/C=C/C(=O)C(C)(C)CN(CC)CC)cc1	78.4	97.9	112.9	-	-	95.4
COc1ccccc1N(CC(=O)NCCSc1ccccc1)S(C)(=O)=O	0	0	0	0	0	-
CN(C(=O)c1cccc(NC(=O)Cc2ccc(NC(=O)C3CCN(S(=O)(=O)c4cccc([N+](=O)[O-])c4)CC3)cc2)c1)C1CCCC1	0	0	0	-	-	-
Cc1ccc2c(C)ccc(O)c2n1	0	64.9	83.4	0	0	76.2
O=C1C(=C(I)I)c2ccccc2-c2ccccc21	0	43.2	-	-	-	0
CCC1=NN(C(=O)c2cccc([N+](=O)[O-])c2)C(O)(c2ccc(C)cc2)C1 (stereo not drawn)	0	48.4	66.4	0	0	0
CC(=O)Nc1nc(C)c(-c2csc(Nc3cccc([N+](=O)[O-])c3)n2)s1	0	0	0	0	0	-
NC(=O)c1ccc(N=Nc2c(-c3ccccc3)[nH]n(-c3ccccc3)c2=O)cc1	-	-	-	0	0	-
CN(C)S(=O)(=O)c1ccc(NC(=O)CN2CCc3ccccc32)cc1	0	0	0	0	0	-
Oc1c(Br)cc(Br)cc1C=NCc1ccccc1	0	40.6	0	0	0	51.1
COc1ccc(CCNC(=O)C(=O)NCC2OCCN2S(=O)(=O)c2ccc(C)cc2)cc1OC (stereo not drawn)	0	0	0	0	0	-
Cc1ccc(S(=O)(=O)c2ccc([N+](=O)[O-])cn2)cc1	0	54.9	-	0	0	73.7
Cc1cc(C)n(C(C[N+](=O)[O-])c2ccc(Cl)cc2)n1 (stereo not drawn)	0	44.5	0	0	0	0
CN1CCN(c2ccccc2NC(=O)c2ccc(Br)o2)CC1	0	0	0	0	0	-
CCOc1ccccc1N(CC(=O)NCC1CCCO1)C(=O)CCC(=O)Nc1nccs1 (stereo not drawn)	0	0	0	0	0	-
SMILES	EBI2 antag	CXCR6 inh	CCR6 antag	APJ antag	APJ ag	CXCR6 antag conf
COc1ccc(CN(N=O)C2CC(=O)N(c3ccc(OC)cc3)C2=O)cc1 (stereo not drawn)	0	0	0	0	0	-
CC(=O)Nc1cccc(OCC(O)Cn2c(C)nc3ccccc32)c1 (stereo not drawn)	0	40.5	0	0	0	0
CCCC(=O)OCCNc1cc(Sc2nccn2C)c2nonc2c1[N+](=O)[O-]	49.3	99.9	98.6	-	-	105.2
CC(=O)c1cccc(OCC(=O)N(C)CC(=O)Nc2ccc(F)cc2)c1	-	-	0	0	0	-
CCCOc1ccc(C(=O)NNC(=S)NC(=O)c2cc(-c3ccc(Cl)cc3)nc3ccccc23)cc1	0	45	0	0	0	0
O=[N+]([O-])c1ccc(N/N=C/c2sc(N3CCOCC3)nc2-c2ccccc2)c(S(=O)(=O)Nc2ccccc2Cl)c1	0	54	58	-	-	60
Cc1ccc2oc(=O)c3cnn(CC(=O)N4CCCCC4C)c3c2c1 (stereo not drawn)	0	0	0	0	0	-
